Test results: the RNAGym collection of RNA variant scans (doi:10.1126/science.aae0568)
This sample holds only a part of the variants without activity.

B1: tRNA (parent)
chain: GUUCCGUUGGCGUAAUGGUAACGCGUCUCCCUCCUAAGGAGAAGACUGCGGGUUCGAGUCCCGUACGGAACG

Variants of: B1
Assay: yeast fitness relative to wild type (ratio to wild type); higher = fitter; tRNA-Arg(CCU), competitive growth, 37 C, YPD
Summary of the method: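 The tRNA-Arg(CCU) gene variants were made by chemical synthesis with a 3% per-site mutation rate at 69 sites and inserted at the native genomic locus of Saccharomyces cerevisiae. After pooling, the strains were competed in YPD at 37°C for 24 hours in six parallel replicates. Gene amplicons from the start population and each end population were read by 100-nucleotide paired-end sequencing, and Darwinian fitness relative to wild type was taken from genotype frequency changes. Genotypes needed ≥ 100 starting reads, and estimates < 0.5 were set to 0.5.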

| Variant | yeast fitness |
| --- | --- |
| U2C C11U A21C U26C A57U | ≤ 0.5 |
| U2A U28G A40C G67C | 0.639 |
| U2C C24G C49U | ≤ 0.5 |
| U2A U32A C62G | 0.509 |
| U2A U47G G50C | ≤ 0.5 |
| U2C C34G | 0.62 |
| U2C A14C A40C | ≤ 0.5 |
| U2C A14C A40G | 0.775 |
| U2C C27A A69C | ≤ 0.5 |
| U2A U28C G39A | 0.508 |
| U2C C5A C24A U47A C66G | ≤ 0.5 |
| U2C A70U | 1.06 |
| U2C A20U G25A C27G G67A | ≤ 0.5 |
| U2A U13C U16A G56C A57G C62U | 0.528 |
| U2C A14G | 0.863 |
| U2C A65U G67A | 0.698 |
| U2C A21U A40C G56C | 0.66 |
| U2C A21G C33G U35C U59A A69U | ≤ 0.5 |
| U2A U8A C29G C60U C62A | ≤ 0.5 |
| U2C C24U C60A | ≤ 0.5 |
| U2C C5A C30G | ≤ 0.5 |

| Variant | yeast fitness |
| --- | --- |
| U2A U47C | 1.08 |
| U2C A43U G48A C61G A70C | ≤ 0.5 |
| U2A U3G G18A A20C C49U C55U | ≤ 0.5 |
| U2C A37G C55G U64A | ≤ 0.5 |
| U2C A14G G18A U32A G44A G56C | ≤ 0.5 |
| U2C C22G U53C | 0.504 |
| U2C C5A A65U | 0.668 |
| U2C C11U G12A A15G U54C C66U G68C A69U | ≤ 0.5 |
| U2C C24U G44C A69U | ≤ 0.5 |
| U2C C11G C46A A57U | ≤ 0.5 |
| U2C C5G G9A A15U A69U | ≤ 0.5 |
| U2A U16C G68A | ≤ 0.5 |
| U2A U3G C11A U16C C22G A57C C62A | 0.572 |
| U2C A37U A43U | 0.568 |
| U2C A40G U59C | 0.587 |
| U2C C11G C46A A70C | ≤ 0.5 |
| U2C C4G G9A C24U A45C | ≤ 0.5 |
| U2A U64A A70U | 1.06 |
| U2C C5A C46U | 0.591 |
| U2C A15G U19A A20U A37U A45G U47G C61G | 0.676 |
| U2C C5G U59A | 0.613 |

| Variant | yeast fitness |
| --- | --- |
| U2C C4G C22U C30A | ≤ 0.5 |
| U2C A45U C46G G58C U59C A65G C66G | 0.628 |
| U2A U16C C30A | 0.558 |
| U2C A15U U16C G23C | ≤ 0.5 |
| U2C C11G C27U C46G | 0.606 |
| U2A U7C G17C C29A A45U U59C | 0.902 |
| U2C C29U C34U A57C U64C | ≤ 0.5 |
| U2C C27A G41A C49A U53C U54C U64C | ≤ 0.5 |
| U2A U8A C33U A43U A57G G67U | ≤ 0.5 |
| U2C A20U A69C | 0.636 |
| U2C C5G C27U A45G U53C | ≤ 0.5 |
| U2C C22G C31U C60U C61U | 0.527 |
| U2C C4A G23A C61A | ≤ 0.5 |
| U2A U16G G23C C31U A36U U59A | ≤ 0.5 |
| U2C C11U | 1.03 |
| U2C C30G C31G C46G U54A | ≤ 0.5 |
| U2A U16G A42G A43U C46U C62U | ≤ 0.5 |
| U2C A36U C46G A69U | 0.517 |
| U2A U7C G25A A36U C62U G67A | ≤ 0.5 |
| U2C C11G U19G | ≤ 0.5 |
| U2C A57C A69U | 0.578 |

| Variant | yeast fitness |
| --- | --- |
| U2A U16G C27G C49G G67U | ≤ 0.5 |
| U2C C5G C46U A70G | 0.994 |
| U2C C5G C46U U54G A65C | ≤ 0.5 |
| U2C A20U C61A G67A | ≤ 0.5 |
| U2C A40C | 0.851 |
| U2C A42G G63A | 0.543 |
| U2C C5U A15U | 0.568 |
| U2C C27A C31G | 0.557 |
| U2C C22A C29A C55U C61A | ≤ 0.5 |
| U2C A14C A37U A40C | ≤ 0.5 |
| U2C C22U G48A G63C | 0.701 |
| U2A U13A C24A C30A | ≤ 0.5 |
| U2A U47C C66U | 0.683 |
| U2A U28A A37C U64C A65G | ≤ 0.5 |
| U2C C27G C31G A69U | ≤ 0.5 |
| U2A U19A C27U G67A | ≤ 0.5 |
| U2C A40G A43U A45C | ≤ 0.5 |
| U2A U8C C24G A43U C46U | ≤ 0.5 |
| U2C C29A A43G | 0.603 |
| U2C C34G A45C A57C | ≤ 0.5 |
